Results taken from ChEMBL document CHEMBL1933058, “5-(2-amino-pyrimidin-4-yl)-1H-pyrrole and 2-(2-amino-pyrimidin-4-yl)-1,5,6,7-tetrahydro-pyrrolo[3,2-c]pyridin-4-one derivatives as new classes of selective and orally available Polo-like kinase 1 inhibitors” (Bioorg Med Chem Lett, 2012).
pIC50: −log10 of the molar value. Activity calls are given as the source filed them. The calls are words filed in the database; no cut-off is given here.

What was measured:
[1] = target: Serine/threonine-protein kinase PLK2 (Homo sapiens, UniProt Q9NYY3); experiment: Inhibition of PLK2
[2] = target: Serine/threonine-protein kinase PLK3 (Homo sapiens, UniProt Q9H4B4); experiment: Inhibition of PLK3
Chain of Serine/threonine-protein kinase PLK3 (Q9H4B4 whole entry): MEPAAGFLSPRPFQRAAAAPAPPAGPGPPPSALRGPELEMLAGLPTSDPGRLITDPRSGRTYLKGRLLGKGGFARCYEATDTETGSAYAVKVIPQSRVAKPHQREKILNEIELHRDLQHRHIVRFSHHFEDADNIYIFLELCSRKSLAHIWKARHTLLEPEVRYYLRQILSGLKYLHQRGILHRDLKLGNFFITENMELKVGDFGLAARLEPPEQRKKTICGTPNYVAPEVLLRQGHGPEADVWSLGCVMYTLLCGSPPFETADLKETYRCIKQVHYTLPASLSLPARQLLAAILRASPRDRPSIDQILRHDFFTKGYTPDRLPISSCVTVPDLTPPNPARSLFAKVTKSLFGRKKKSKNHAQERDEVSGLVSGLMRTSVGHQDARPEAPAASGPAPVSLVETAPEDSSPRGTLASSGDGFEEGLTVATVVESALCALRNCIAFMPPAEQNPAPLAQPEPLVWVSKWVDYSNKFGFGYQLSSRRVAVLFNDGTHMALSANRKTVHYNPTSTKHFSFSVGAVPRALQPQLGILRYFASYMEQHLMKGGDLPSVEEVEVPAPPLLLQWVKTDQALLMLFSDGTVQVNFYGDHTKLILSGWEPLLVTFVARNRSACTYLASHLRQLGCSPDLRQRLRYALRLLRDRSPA

[3] = target: Cyclin-dependent kinase 2/cyclin A (Homo sapiens, UniProt P24941); experiment: Inhibition of CDK2/cyclin A; format: protein-complex assay
[4] = system: A2780; experiment: Antiproliferative activity against human A2780 cells; format: functional, cell-based
[5] = Inhibition of CK2
[6] = target: Receptor-type tyrosine-protein kinase FLT3 (Homo sapiens, UniProt P36888); experiment: Inhibition of FLT3
Chain of Receptor-type tyrosine-protein kinase FLT3 (P36888 whole entry): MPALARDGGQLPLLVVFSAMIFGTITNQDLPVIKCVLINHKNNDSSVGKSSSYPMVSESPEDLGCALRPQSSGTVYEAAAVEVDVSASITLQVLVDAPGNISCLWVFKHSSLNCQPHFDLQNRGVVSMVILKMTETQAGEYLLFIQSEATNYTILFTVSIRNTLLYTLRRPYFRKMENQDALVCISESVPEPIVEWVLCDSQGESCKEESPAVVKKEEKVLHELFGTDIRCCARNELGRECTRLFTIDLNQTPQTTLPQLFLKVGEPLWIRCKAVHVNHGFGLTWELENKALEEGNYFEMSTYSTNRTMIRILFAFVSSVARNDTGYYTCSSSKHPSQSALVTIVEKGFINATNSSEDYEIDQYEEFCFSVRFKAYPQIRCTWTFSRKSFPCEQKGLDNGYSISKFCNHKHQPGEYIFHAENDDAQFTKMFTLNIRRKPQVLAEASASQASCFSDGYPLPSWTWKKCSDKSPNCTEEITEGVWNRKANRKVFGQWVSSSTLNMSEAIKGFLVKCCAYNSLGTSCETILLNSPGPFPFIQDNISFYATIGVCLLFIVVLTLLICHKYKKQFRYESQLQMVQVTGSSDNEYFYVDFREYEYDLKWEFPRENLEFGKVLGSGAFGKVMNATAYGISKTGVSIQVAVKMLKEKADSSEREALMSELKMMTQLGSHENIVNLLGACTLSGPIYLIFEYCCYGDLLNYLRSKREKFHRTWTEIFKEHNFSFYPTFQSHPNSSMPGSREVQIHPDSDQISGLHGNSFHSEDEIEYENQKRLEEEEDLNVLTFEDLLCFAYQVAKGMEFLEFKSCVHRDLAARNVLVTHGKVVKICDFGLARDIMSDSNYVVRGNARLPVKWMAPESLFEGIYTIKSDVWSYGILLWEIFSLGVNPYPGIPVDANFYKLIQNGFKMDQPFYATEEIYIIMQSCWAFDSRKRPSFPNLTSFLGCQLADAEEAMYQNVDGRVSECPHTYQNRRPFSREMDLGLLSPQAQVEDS

[7] = target: RAC-alpha serine/threonine-protein kinase (Homo sapiens, UniProt P31749); experiment: Inhibition of AKT1
[8] = target: Protein-tyrosine kinase 6 (Homo sapiens, UniProt Q13882); experiment: Inhibition of BRK
[9] = target: Cell division cycle 7-related protein kinase (Homo sapiens, UniProt O00311); experiment: Inhibition of CDC7
[10] = target: Cyclin-dependent kinase 1/cyclin B1 (Homo sapiens, UniProt P06493); experiment: Inhibition of CDK1/cyclin B; format: protein-complex assay
[11] = target: Cyclin-dependent kinase 2/cyclin E1 (Homo sapiens, UniProt P24941); experiment: Inhibition of CDK2/cyclin E; format: protein-complex assay
[12] = target: Cyclin-dependent kinase 4/cyclin D1 (Homo sapiens, UniProt P11802); experiment: Inhibition of CDK4/cyclin D1; format: protein-complex assay
[13] = target: Serine/threonine-protein kinase Chk1 (Homo sapiens, UniProt O14757); experiment: Inhibition of CHK1
[14] = target: Mitogen-activated protein kinase 1 (Homo sapiens, UniProt P28482); experiment: Inhibition of ERK2
[15] = target: Insulin-like growth factor 1 receptor (Homo sapiens, UniProt P08069); experiment: Inhibition of IGFR1
Chain of Insulin-like growth factor 1 receptor (P08069 31-736 limits assumed): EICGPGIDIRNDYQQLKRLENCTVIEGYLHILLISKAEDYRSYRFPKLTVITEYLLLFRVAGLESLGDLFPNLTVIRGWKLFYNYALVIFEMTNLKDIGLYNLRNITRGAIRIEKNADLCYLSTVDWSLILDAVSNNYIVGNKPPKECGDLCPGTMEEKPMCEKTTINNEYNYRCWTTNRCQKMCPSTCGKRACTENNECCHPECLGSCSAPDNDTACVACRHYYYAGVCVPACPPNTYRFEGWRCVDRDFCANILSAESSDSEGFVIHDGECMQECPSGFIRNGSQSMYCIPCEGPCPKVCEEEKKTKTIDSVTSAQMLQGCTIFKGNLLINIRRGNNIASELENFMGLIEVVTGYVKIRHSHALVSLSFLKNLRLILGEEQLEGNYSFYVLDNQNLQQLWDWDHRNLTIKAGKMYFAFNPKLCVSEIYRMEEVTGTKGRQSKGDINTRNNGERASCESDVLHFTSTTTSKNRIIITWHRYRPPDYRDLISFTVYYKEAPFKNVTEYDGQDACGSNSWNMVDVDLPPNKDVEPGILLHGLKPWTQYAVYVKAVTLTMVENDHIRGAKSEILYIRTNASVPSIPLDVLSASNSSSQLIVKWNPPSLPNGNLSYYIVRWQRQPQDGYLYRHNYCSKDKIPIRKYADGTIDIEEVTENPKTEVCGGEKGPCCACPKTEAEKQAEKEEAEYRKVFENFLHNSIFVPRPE
Chain of Insulin-like growth factor 1 receptor (P08069 741-1367 limits assumed): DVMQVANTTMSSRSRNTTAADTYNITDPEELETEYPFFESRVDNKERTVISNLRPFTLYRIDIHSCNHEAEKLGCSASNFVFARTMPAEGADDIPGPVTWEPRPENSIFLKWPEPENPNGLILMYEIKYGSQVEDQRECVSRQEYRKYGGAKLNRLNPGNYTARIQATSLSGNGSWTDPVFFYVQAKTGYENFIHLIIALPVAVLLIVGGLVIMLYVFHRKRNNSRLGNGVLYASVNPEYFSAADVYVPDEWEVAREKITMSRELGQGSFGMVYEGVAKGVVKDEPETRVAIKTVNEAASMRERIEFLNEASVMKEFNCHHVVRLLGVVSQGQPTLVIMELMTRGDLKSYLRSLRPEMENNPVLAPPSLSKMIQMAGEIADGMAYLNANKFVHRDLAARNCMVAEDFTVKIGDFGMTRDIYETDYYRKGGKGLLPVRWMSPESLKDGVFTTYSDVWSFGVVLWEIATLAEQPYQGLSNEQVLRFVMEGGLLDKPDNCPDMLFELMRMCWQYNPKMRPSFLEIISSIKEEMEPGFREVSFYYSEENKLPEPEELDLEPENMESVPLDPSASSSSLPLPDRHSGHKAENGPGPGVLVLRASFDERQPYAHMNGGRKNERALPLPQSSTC

[16] = target: Inhibitor of nuclear factor kappa-B kinase subunit beta (Homo sapiens, UniProt O14920); experiment: Inhibition of IKK2
[17] = target: Insulin receptor (Homo sapiens, UniProt P06213); experiment: Inhibition of IR
[18] = target: Mast/stem cell growth factor receptor Kit (Homo sapiens, UniProt P10721); experiment: Inhibition of KIT
[19] = target: MAP kinase-activated protein kinase 2 (Homo sapiens, UniProt P49137); experiment: Inhibition of MAP-KAPK2
[20] = target: Hepatocyte growth factor receptor (Homo sapiens, UniProt P08581); experiment: Inhibition of MET
[21] = target: Serine/threonine-protein kinase Nek6 (Homo sapiens, UniProt Q9HC98); experiment: Inhibition of NEK6
[22] = target: Mitogen-activated protein kinase 14 (Homo sapiens, UniProt Q16539); experiment: Inhibition of P38alpha
[23] = target: Serine/threonine-protein kinase PAK 4 (Homo sapiens, UniProt O96013); experiment: Inhibition of PAK4
Chain of Serine/threonine-protein kinase PAK 4 (O96013 whole entry): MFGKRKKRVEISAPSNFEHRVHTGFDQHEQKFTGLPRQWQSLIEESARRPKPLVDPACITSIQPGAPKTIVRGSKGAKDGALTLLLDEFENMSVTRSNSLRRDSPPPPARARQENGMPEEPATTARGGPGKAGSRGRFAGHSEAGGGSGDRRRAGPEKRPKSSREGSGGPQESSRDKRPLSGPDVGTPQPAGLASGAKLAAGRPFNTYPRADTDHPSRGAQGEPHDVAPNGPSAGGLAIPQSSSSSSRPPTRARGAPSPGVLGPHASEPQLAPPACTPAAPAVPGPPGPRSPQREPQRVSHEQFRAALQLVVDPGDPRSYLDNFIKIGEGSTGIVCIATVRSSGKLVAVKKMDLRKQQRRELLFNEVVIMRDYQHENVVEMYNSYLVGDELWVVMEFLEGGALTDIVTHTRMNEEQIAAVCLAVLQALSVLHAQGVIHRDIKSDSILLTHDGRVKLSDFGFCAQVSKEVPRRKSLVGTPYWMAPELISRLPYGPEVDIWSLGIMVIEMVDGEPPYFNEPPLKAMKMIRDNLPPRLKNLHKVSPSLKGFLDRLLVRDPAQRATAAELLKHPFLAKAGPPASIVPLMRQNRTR

[24] = target: Protein kinase C beta type (Homo sapiens, UniProt P05771); experiment: Inhibition of PKCbeta
[25] = target: Proto-oncogene tyrosine-protein kinase receptor Ret (Homo sapiens, UniProt P07949); experiment: Inhibition of RET
[26] = Inhibition of SULU1
[27] = target: Vascular endothelial growth factor receptor 3 (Homo sapiens, UniProt P35916); experiment: Inhibition of VEGFR3
Chain of Vascular endothelial growth factor receptor 3 (P35916 whole entry): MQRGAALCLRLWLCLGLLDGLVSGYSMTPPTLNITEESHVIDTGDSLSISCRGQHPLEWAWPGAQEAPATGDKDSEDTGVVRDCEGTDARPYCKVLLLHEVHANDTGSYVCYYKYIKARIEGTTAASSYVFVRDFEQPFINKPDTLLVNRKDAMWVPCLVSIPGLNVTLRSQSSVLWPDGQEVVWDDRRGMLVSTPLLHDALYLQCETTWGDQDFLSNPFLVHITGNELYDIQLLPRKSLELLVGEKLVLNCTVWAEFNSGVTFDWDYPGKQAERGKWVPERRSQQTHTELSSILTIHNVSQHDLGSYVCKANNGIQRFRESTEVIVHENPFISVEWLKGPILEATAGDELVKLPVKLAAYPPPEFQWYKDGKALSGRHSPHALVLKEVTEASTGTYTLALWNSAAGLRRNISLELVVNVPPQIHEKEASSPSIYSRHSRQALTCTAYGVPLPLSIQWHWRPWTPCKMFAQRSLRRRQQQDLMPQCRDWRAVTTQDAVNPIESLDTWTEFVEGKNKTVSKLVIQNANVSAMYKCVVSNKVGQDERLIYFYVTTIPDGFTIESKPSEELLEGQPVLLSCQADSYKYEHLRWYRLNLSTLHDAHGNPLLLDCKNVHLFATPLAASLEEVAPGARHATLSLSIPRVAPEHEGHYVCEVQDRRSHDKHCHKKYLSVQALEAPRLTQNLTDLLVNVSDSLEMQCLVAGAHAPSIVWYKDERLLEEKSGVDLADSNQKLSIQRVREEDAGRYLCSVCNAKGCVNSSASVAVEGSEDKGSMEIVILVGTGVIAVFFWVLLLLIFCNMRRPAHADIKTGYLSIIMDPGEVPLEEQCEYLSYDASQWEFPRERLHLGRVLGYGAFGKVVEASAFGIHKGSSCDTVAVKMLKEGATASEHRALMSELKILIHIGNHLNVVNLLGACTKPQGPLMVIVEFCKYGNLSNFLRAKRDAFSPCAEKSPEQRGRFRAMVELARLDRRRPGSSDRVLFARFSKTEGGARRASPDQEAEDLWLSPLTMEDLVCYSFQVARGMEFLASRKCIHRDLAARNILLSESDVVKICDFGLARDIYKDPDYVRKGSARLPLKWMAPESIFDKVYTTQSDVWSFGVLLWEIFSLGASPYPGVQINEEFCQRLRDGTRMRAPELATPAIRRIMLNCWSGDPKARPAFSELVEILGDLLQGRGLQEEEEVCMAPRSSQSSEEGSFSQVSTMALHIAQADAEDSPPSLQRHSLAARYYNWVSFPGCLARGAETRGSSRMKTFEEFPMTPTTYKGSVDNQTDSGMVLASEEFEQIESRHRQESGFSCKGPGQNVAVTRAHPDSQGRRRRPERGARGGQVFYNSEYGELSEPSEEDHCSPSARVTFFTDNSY

[28] = system: HCT-116; experiment: Antiproliferative activity against human HCT116 cells; format: functional, cell-based
[29] = system: MDA-MB-468; experiment: Antiproliferative activity against human MDA-MB-468 cells; format: functional, cell-based
[30] = system: K562; experiment: Antiproliferative activity against human K562 cells; format: functional, cell-based
[31] = system: MOLM-13; experiment: Antiproliferative activity against human MOLM13 cells; format: functional, cell-based
[32] = system: MOLT-4; experiment: Antiproliferative activity against human MOLT4 cells; format: functional, cell-based
[33] = Antiproliferative activity against human SUP-M2 cells; format: functional, cell-based
[34] = system: A2780; experiment: Cell cycle arrest in human A2780 cells assessed as accumulation at G2/M phase at 0.05 to 5 uM after 24 hrs by FACS analysis; format: functional, cell-based
Outline: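 A2780 cells were exposed for 24 h to 0.05, 0.5 or 5 µM. Cell-cycle distribution was read by flow cytometry (FACS), scoring G2-M accumulation. Nocodazole-treated cells served as positive control.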

[35] = system: A2780; experiment: Cell cycle arrest in human A2780 cells assessed as increase of phospho Ser10 histone H3 level after 24 hrs by Western blotting analysis; format: functional, cell-based
Outline: (§1)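 A2780 cells were treated for 24 h at 0.05, 0.5 and 5 µM, with nocodazole as positive control. Lysates were immunoblotted for pSer10 histone H3, pThr199 nucleophosmin, cyclin B1, cyclin A, PARP cleavage and caspase 3 activation.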

[36] = system: A2780; experiment: Cell cycle arrest in human A2780 cells assessed as induction of phospho Thr199 nucleophosmin level after 24 hrs by Western blotting analysis; format: functional, cell-based; outline: as §1
[37] = system: A2780; experiment: Induction of apoptosis in human A2780 cells assessed as PARP cleavage at 5 uM after 24 hrs by Western blotting analysis; format: functional, cell-based; outline: as §1
[38] = system: A2780; experiment: Induction of apoptosis in human A2780 cells assessed as caspase3 activation at 5 uM after 24 hrs by Western blotting analysis; format: functional, cell-based; outline: as §1
[39] = system: A2780; experiment: Cell cycle arrest in human A2780 cells assessed as reduction of phospho Ser46 TCTP level at 0.05 to 5 uM after 1 hr by Western blotting analysis; format: functional, cell-based
Outline: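 A2780 cells got 1 h exposure at 0.05, 0.5 and 5 µM, with nocodazole-treated cells as comparator. Western blot was used to probe the PLK1 substrate marker pSer46 TCTP and the mitotic marker pSer10 histone H3.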

[40] = Apparent permeability of the compound by PAMPA; format: ADME
[41] = AUC (0 to infinity) in Nu/Nu Balb Harlan mouse at 10 mg/kg, iv; format: ADME, organism-based; parameters: time infinity, dose 10 mg/kg, route intravenous; details: plasma
Outline: (§2)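 Male Balb Nu/Nu mice (Harlan) received a single 10 mg/kg intravenous dose, n = 3 animals per study. Vehicle was either trifluoroacetate salt in dextrose or free base in 50% PEG 400/glucosate, depending on compound. Parameters were reported as mean ± standard deviation.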

[42] = Clearance in Nu/Nu Balb Harlan mouse at 10 mg/kg, iv; format: ADME, organism-based; parameters: dose 10 mg/kg, route intravenous; details: in vivo; outline: as §2
[43] = Volume of distribution at steady state in Nu/Nu Balb Harlan mouse at 10 mg/kg, iv; format: ADME, organism-based; parameters: dose 10 mg/kg, route intravenous; details: in vivo, read-out: Vdss
[44] = Half life in Nu/Nu Balb Harlan mouse at 10 mg/kg, iv; format: ADME, organism-based; parameters: dose 10 mg/kg, route intravenous; details: in vivo; outline: as §2
[45] = Cmax in Nu/Nu Balb Harlan mouse at 10 mg/kg, po; format: ADME, organism-based; parameters: dose 10 mg/kg, route oral; details: in vivo
[46] = AUC (0 to infinity) in Nu/Nu Balb Harlan mouse at 10 mg/kg, po; format: ADME, organism-based; parameters: time infinity, dose 10 mg/kg, route oral; details: plasma
[47] = Tmax in Nu/Nu Balb Harlan mouse at 10 mg/kg, po; format: ADME, organism-based; parameters: dose 10 mg/kg, route oral; details: in vivo

For `CN1CCN(c2ccc(OC(F)(F)F)c(Nc3nccc(-c4cc5c(n4C)CCNC5=O)n3)c2)CC1`, the pIC50 [1] was under 5.00, the pIC50 [2] was under 5.00 and the pIC50 [3] was under 5.00. For the same molecule, the pIC50 [4] was 7.43, the pIC50 [5] was 6.38 and the pIC50 [6] was 6.18. It also gave a pIC50 [7] of under 5.00, a pIC50 [8] of under 5.00 and a pIC50 [9] of under 5.00. It also gave a pIC50 [10] of under 5.00, a pIC50 [11] of under 5.00 and a pIC50 [12] of under 5.00. It also gave a pIC50 [13] of under 5.00, a pIC50 [14] of under 5.00 and a pIC50 [15] of under 5.00. For the same molecule, the pIC50 [16] was under 5.00, the pIC50 [17] was under 5.00 and the pIC50 [18] was under 5.00. The pIC50 [19] was under 5.00, the pIC50 [20] was under 5.00 and the pIC50 [21] was under 5.00. For the same molecule, the pIC50 [22] was under 5.00, the pIC50 [23] was under 5.00 and the pIC50 [24] was under 5.00. It also gave a pIC50 [25] of under 5.00, a pIC50 [26] of under 5.00 and a pIC50 [27] of under 5.00. For the same molecule, the pIC50 [28] was 7.49, the pIC50 [29] was 7.39 and the pIC50 [30] was 7.22. For the same molecule, the pIC50 [31] was 7.68, the pIC50 [32] was 7.77 and the pIC50 [33] was 7.28. For the same molecule, the Activity [34] was “Active”, the Activity [35] was “Dose-dependent effect” and the Activity [36] was “Dose-dependent effect”. For the same molecule, the Activity [37] was “Active”, the Activity [38] was “Active” and the Activity [39] was “Active”. For the same molecule, the Papp [40] was 5.79 ×10⁻⁶ cm/s, the AUC(0-inf) [41] was 5.78 µM·h and the clearance [42] was 66.4 mL/min/kg. It also gave a Vd [43] of 2.49 L/kg, a half-life [44] of 31.2 min and a Cmax [45] of 760 nM. It also gave an AUC(0-inf) [46] of 2.38 µM·h and a Tmax [47] of 1.5 h.
